In this experiment the test system is Canis familiaris. Nature of the experiment: Mean arterial blood pressure was determined by intraduodenal administration of two dosages of 3 mg/kg of (high dose) compound in anesthetized dogs. Value was reported for experiment 3. Type of experiment: functional, Canis lupus familiaris. An outline of the steps:
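Anesthetized dogs, usually given two intraduodenal doses, with the second dose cumulative (low/high). Left ventricular FRP and CT were determined at 15, 30 and 45 min after dosing. HR and BP were measured during nonpacing intervals. Values are % change from control at low/high dose, for individual animals. The vehicle-stability set used 5% dextrose in water/tragacanth (n = 8).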

Data on one molecule can be found in ChEMBL document CHEMBL1123566, “Synthesis and cardiac electrophysiological activity of 2- and 3-[(substituted phenyl)alkyl]quinuclidines. Structure-activity relationships” (1987).

With `CCCCCCC[N+](CC)(CC)CCCCc1ccc(Cl)cc1.O=P([O-])(O)O` [CLOFILIUM PHOSPHATE], the Mean blood pressure turned out to be 0%.
